Drawing on ChEMBL document CHEMBL1139440, “Chemical function based pharmacophore generation of endothelin-A selective receptor antagonists” (J Med Chem, 2004), this text covers IC50 and inhibition for 31 molecules.

Square brackets hold non-standard residues; d marks the D form. Peptide text beside a SMILES is read from it. * marks the point of attachment. Cbz = O=C(OCc1ccccc1)*

The target in one assay is T1, Endothelin-1 receptor (Homo sapiens) (UniProt P25101).
T1 sequence (whole entry): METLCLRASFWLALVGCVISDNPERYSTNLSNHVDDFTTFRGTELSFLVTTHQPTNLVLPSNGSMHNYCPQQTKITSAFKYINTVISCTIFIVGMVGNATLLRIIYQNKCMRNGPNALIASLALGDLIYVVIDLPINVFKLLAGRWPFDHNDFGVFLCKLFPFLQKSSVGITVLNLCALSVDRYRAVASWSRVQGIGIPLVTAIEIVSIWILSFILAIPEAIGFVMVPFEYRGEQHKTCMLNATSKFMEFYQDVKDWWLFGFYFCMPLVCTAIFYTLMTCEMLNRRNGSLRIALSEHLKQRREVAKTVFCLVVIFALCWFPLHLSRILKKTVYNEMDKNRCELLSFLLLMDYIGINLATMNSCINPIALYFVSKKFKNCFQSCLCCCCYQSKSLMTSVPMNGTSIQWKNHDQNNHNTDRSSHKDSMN
Particulars: Vero.
In general, IC50 refers to the midpoint of a concentration-inhibition curve. A high value points to lower potency. Consider `CC(C)C[C@@H]1NC(=O)[C@@H](C(C)C)NC(=O)[C@@H]2CCCN2C(=O)[C@@H](CC(=O)O)NC(=O)[C@@H](Cc2c[nH]c3ccccc23)NC1=O` (cyclo(L[dW][dD]P[dV])), for which the IC50 turned out to be 25 nM.

Another assay deals with T2, Endothelin-1 receptor (Rattus norvegicus, UniProt P26684).
T2 sequence (P26684 whole entry): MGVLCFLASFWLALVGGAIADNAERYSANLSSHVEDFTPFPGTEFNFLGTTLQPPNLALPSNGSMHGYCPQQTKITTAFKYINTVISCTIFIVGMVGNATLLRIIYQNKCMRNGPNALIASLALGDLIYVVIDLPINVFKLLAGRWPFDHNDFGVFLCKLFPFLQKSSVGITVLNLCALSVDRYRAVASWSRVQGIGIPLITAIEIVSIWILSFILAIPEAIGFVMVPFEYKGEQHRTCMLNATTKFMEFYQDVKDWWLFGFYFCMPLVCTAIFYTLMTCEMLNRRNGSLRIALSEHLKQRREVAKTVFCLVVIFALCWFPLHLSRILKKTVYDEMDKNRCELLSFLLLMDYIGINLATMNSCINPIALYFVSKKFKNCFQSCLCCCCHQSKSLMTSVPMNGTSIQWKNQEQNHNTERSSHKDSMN
As to the kind of experiment: Ability to displace [125I]ET1 from the rat endothelin A receptor expressed in rat aorta smooth muscle cells.
Conditions: not given
It counts as cell-based.
On to `COc1ccc(C(=O)/C(Cc2ccccc2)=C(\C(=O)O)c2ccc3c(c2)OCO3)cc1OC`, for which the IC50 worked out at 11 nM. This lies in the double-digit nanomolar range.

`CCc1ccc(C(=O)/C(Cc2ccccc2)=C(\C(=O)O)c2ccc3c(c2)OCO3)cc1` displayed an IC50 of 630 nM. In the case of `COc1ccc(C/C(C(=O)c2ccc(OC)cc2)=C(/C(=O)O)c2ccc3c(c2)OCO3)cc1`, the IC50 was 1.8 nM. Still for that read-out and setting: in the case of `C/C=C/CC[C@H]1[C@H](C(=O)O)[C@@H](c2ccc3c(c2)OCO3)CN1CC(=O)N(CCCC)CCCC` it was 0.78 nM. The same measure, in the same setting: in the case of `COC1=C(C(=O)O)[C@H](c2ccc3c(c2)OCO3)Oc2ccc(OC(C)C)cc21` it was 5.2 nM; in that of `COc1ccc([C@H]2[C@H](C(=O)O)[C@@H](c3ccc4c(c3)OCO4)CN2CC(=O)NC(Cc2ccccc2)c2ccccc2)cc1` (stereo partly drawn), 3.9 nM.

Turning to `COc1ccc(C(=O)/C(Cc2cccc3ccccc23)=C(\C(=O)O)c2ccc3c(c2)OCO3)cc1`, the IC50 is 14 nM. For `COc1ccc(C(=O)/C(Cc2ccc(-c3ccccc3)cc2)=C(\C(=O)O)c2ccc3c(c2)OCO3)cc1`, the IC50 is 200 nM.

`COc1ccc(C(=O)/C(Cc2cccc(OC)c2)=C(\C(=O)O)c2ccc3c(c2)OCO3)cc1` had an IC50 of 3 nM. On to `COc1ccc(C(=O)/C(Cc2cc(OC)c(OC)c(OC)c2)=C(\C(=O)O)c2cc(OC)c3c(c2)OCO3)cc1`, for which the IC50 is 0.5 nM. For `CCCNC(=O)CN1C[C@@H](c2ccc3c(c2)OCO3)[C@H](C(=O)O)[C@H]1c1ccc(OC)cc1`, the IC50 was determined as 45.3 nM. `COc1ccc(C(=O)/C(Cc2ccc(Cl)cc2)=C(\C(=O)O)c2ccc3c(c2)OCO3)cc1` displayed an IC50 of 110 nM. Turning to `CCOc1ccc2c(c1)[C@@H](c1ccc(OC)cc1)N(CC(=O)O)[C@@H]2c1ccc2c(c1)OCO2`, the half-maximal inhibitory concentration (IC50) was found to be 96 nM. The IC50 values of the last two molecules are within 1.5-fold of each other. `CCOc1cc(C/C(C(=O)c2ccc(OC)cc2)=C(/C(=O)O)c2ccc3c(c2)OCO3)cc(OCC)c1OCC` returned an IC50 of 0.12 nM. This IC50 is about 800-fold lower than that of the molecule before. Molecule `COc1cccc(C(=O)/C(Cc2ccccc2)=C(\C(=O)O)c2ccc3c(c2)OCO3)c1` had an IC50 of 500 nM. This IC50 is about 4200-fold higher than that of the molecule before.

`COc1cc(/C(C(=O)O)=C(\CC2CCCCC2)C(=O)c2ccc3c(c2)OCCO3)cc2c1OCO2`: the IC50 came to 3.5 nM. This IC50 lies about 140-fold lower than the previous one. The molecule `COc1ccc([C@H]2[C@H](C(=O)O)[C@@H](c3ccc4c(c3)OCO4)CN2CC(=O)Nc2cccc(C)c2C)cc1` yielded an IC50 of 16 nM. `CCOc1ccc2c(c1)[C@@H](c1ccc(OC)cc1OCC(=O)O)N(CC(=O)O)[C@@H]2c1ccc2c(c1)OCO2`: the IC50 is 5.4 nM.

For `CCCCN(CCCC)C(=O)CN1C[C@H](c2ccc3c(c2)OCO3)[C@@H](C(=O)O)[C@@H]1CCCCC(C)C`, the IC50 turned out to be 0.29 nM. `COc1ccc([C@H]2[C@H](C(=O)O)[C@@H](c3ccc4c(c3)OCO4)CN2CC(=O)NC(c2ccccc2)C(C)C)cc1` (stereo partly drawn): the 50% inhibitory concentration (IC50) was 0.7 nM. Consider `COc1ccc([C@@H]2[C@@H](CC(=O)O)[C@H](c3ccc4c(c3)OCO4)CN2CC(N)=O)cc1`, for which the IC50 came to 2030 nM. On the same count and under the same terms, in the case of `CCCCN(CCCC)C(=O)CN1C[C@H](c2ccc3c(c2)OCO3)[C@@H](CC(=O)O)[C@@H]1c1ccc(OC)cc1` it was 0.5 nM; in that of `COc1ccc(C(=O)/C(Cc2ccccc2)=C(\C(=O)O)c2cc(OC)c3c(c2)OCO3)cc1`, 6.7 nM.

The molecule `COC(=O)CCCCOc1cc(C/C(C(=O)c2ccc(OC)cc2)=C(/C(=O)O)c2ccc3c(c2)OCO3)cc(OC)c1OC` gave an IC50 of 0.05 nM. Compared with the last molecule, the IC50 is about 130-fold lower.

The molecule `CCCCC1=C(C(=O)O)C(c2ccc3c(c2)OCO3)Oc2ccc(OC(C)C)cc21` (stereo not drawn) came in with an IC50 of 410 nM.

In the next assay the target is T3, Endothelin-1 receptor (Homo sapiens, UniProt P25101).
T3 sequence (P25101 whole entry): T1 sequence (whole entry)
As to the kind of experiment: Inhibition of [125]ET-1 binding to human Endothelin A receptor expressed in vero cells. It counts as cell-based.
Conditions: not given
In outline:
(§1)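 Vero (green monkey renal) cells grown as monolayers at 37 °C in MEM with 10% FBS, nonessential amino acids and penicillin/streptomycin under 5% CO2. Whole-cell binding was done in triplicate (2 × 10^5 cells/well) in HEPES-buffered saline at pH 7.4 with 50 pM [125I]ET-1 for 1 h. Nonspecific binding was defined with 500 nM ET-1. Compounds were tested at ca. 10^-10–10^-4 M. Bound radioactivity was collected by filtration and counted.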
As for `CC(C)C(NC(=O)OCc1ccccc1)C(=O)NC(Cc1ccc(O)cc1)C(=O)O` (stereo not drawn) (Cbz-Val-Tyr-OH; configuration not given here), the IC50 came to 0.22 µM. In turn, `COC(=O)c1cc(S(=O)(=O)Nc2cccc(-c3cnco3)c2)oc1C` showed a half-inhibitory concentration (IC50) of 6.2 µM.

The next assay has as its target T1, Endothelin-1 receptor (Homo sapiens). The experiment in a line: Inhibition of [125]ET-1 binding to human ETA receptor expressed in vero cells at 10E-4 M concentration. Type of assay: cell-based.
Conditions: not given
In outline:
as §1
The inhibition is the share of the control response that was lost under treatment. Read a high inhibition as a strong effect. `COc1ccc(NC(=O)CC(CC(=O)O)c2cc(OC)c(OC)c(OC)c2)cc1` (stereo not drawn) yielded an inhibition of 60%. Consider `CCOc1cc(N2CCOCC2)c(OCC)cc1NS(=O)(=O)c1ccc(OC)cc1`, for which the inhibition worked out at 77%.

Another assay addresses T4, Endothelin receptor type B (Homo sapiens, UniProt P24530).
T4 sequence (P24530 whole entry): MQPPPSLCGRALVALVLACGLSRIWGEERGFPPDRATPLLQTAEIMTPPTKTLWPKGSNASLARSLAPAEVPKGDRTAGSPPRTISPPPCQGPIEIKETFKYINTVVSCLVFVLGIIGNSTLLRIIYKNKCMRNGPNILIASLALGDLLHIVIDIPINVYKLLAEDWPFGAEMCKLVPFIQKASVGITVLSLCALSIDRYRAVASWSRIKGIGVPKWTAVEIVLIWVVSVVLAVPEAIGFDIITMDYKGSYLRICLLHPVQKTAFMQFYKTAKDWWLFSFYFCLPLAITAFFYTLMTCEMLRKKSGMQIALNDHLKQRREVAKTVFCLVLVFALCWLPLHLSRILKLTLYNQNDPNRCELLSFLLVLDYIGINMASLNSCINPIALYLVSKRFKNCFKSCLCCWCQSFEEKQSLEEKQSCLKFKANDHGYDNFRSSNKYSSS
The experiment in a line: Inhibitory concentration against Endothelin B receptor.
Conditions: not given
`COc1ccc(C(=O)/C(Cc2cccc(OC)c2)=C(\C(=O)O)c2ccc3c(c2)OCO3)cc1` returned an IC50 of 260 nM. This counts as sub-micromolar. With `CCCCC1=C(C(=O)O)[C@@H](c2ccc3c(c2)OCO3)Oc2ccc(OC(C)C)cc21`, inhibition was half-maximal at 400 nM (IC50). `CCCCN(CCCC)C(=O)CN1C[C@H](c2ccc3c(c2)OCO3)[C@@H](CC(=O)O)[C@@H]1c1ccc(OC)cc1` displayed an IC50 of 5100 nM.
